Reference: ChEMBL document CHEMBL1132488, “On the bioactive conformation of NAN-190 (1) and MP3022 (2), 5-HT(1A) receptor antagonists” (J Med Chem, 1999)

Key:
Rattus norvegicus [1] = species on record: Rattus norvegicus; assay: Dose Inducing behavioral syndrome(FBP: flat body posture) by the compound in reserpine pretreated rats.; assay type: functional
Summary of the method: (§1)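 Male Wistar rats (260–300 g), groups of 6, given reserpine 1 mg/kg sc 18 h before test. Compounds given ip as 1% Tween 80 suspension. FBP and FT rated 0–3 in 45-s sessions every 3 min, starting 3 min after dosing. Score summed over 5 periods (max 15 per symptom). Mean ± SEM; Newman–Keuls test.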

Rattus norvegicus [2] = assay: Induction of LLR(lower lip retraction) by the compound in rats at a dose of 16 mg/kg; assay type: functional
Summary of the method: (§2)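 Male Wistar rats, groups of 6, given compound alone ip as 1% Tween 80 suspension. Lower incisor visibility scored 0/0.5/1 at 15, 30 and 45 min after dosing, summed (max 3 per rat). Mean ± SEM versus vehicle, Newman–Keuls test; ED50 with range.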

Rattus norvegicus [3] = species on record: Rattus norvegicus; assay: Effect on 8-OH-DAPT- induced behavioral syndrome(FT: forepaw treading) by the compound in reserpine pretreated rats at a dose of 8.; assay type: functional
Summary of the method: (§3)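 Reserpinized male Wistar rats (reserpine 1 mg/kg sc, 18 h before), groups of 6. Compound given ip in 1% Tween 80 60 min before 8-OH-DPAT 5 mg/kg sc. FBP/FT rated 0–3 at 3, 6, 9, 12 and 15 min after agonist, summed (max 15). Mean ± SEM; Newman–Keuls test; ED50 with range.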

Rattus norvegicus [4] = species on record: Rattus norvegicus; assay: Induction of behavioral syndrome(FBP: flat body posture) by the compound in reserpine pretreated rats at a dose of 2.; assay type: functional; summary of the method: as §1
Rattus norvegicus [5] = species on record: Rattus norvegicus; assay: Induction of behavioral syndrome(FBP: flat body posture) by the compound in reserpine pretreated rats at a dose of 4.; assay type: functional
Summary of the method: (§4)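 Male Wistar rats (260–300 g) were given reserpine 1 mg/kg sc in saline 18 h before testing. Test compound was then given alone ip as a 1% Tween 80 suspension (2 mL/kg). FBP and FT were each scored 0–3 and summed (maximum 15). n=6 per group; mean ± SEM; Newman–Keuls test.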

Rattus norvegicus [6] = assay: Effect on 8-OH-DPAT-Induced LLR(lower lip retraction) in rats at a dose of 8 mg/kg; assay type: functional
Summary of the method: (§5)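 Male Wistar rats, groups of 6. Compound given ip in 1% Tween 80 45 min before 8-OH-DPAT 1 mg/kg sc. Lower incisor visibility scored 0/0.5/1 at 15, 30 and 45 min after agonist, summed (max 3). Mean ± SEM; Newman–Keuls test; ED50 with range.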

Rattus norvegicus [7] = species on record: Rattus norvegicus; assay: Dose Inducing behavioral syndrome(FT: forepaw treading) by the compound in reserpine pretreated rats.; assay type: functional; summary of the method: as §1
Rattus norvegicus [8] = species on record: Rattus norvegicus; assay: Induction of behavioral syndrome(FT: forepaw treading) by the compound in reserpine pretreated rats at a dose of 2.; assay type: functional
Rattus norvegicus [9] = species on record: Rattus norvegicus; assay: Effect on 8-OH-DAPT- induced behavioral syndrome(FBP: flat body posture) by the compound in reserpine pretreated rats at a dose of 4.; assay type: functional; summary of the method: as §3
Rattus norvegicus [10] = species on record: Rattus norvegicus; assay: Induction of behavioral syndrome(FBP: flat body posture) by the compound in reserpine pretreated rats at a dose of 8.; assay type: functional; summary of the method: as §4
Rattus norvegicus [11] = assay: Effect on 8-OH-DPAT-Induced LLR(lower lip retraction) in rats at a dose of 4 mg/kg; assay type: functional; summary of the method: as §5
Rattus norvegicus [12] = species on record: Rattus norvegicus; assay: Effect on 8-OH-DAPT- induced behavioral syndrome(FBP: flat body posture) by the compound in reserpine pretreated rats at a dose of 2.; assay type: functional
Rattus norvegicus [13] = species on record: Rattus norvegicus; assay: Effect on 8-OH-DAPT- induced behavioral syndrome(FBP: flat body posture) by the compound in reserpine pretreated rats at a dose of 8.; assay type: functional; summary of the method: as §3
Rattus norvegicus [14] = species on record: Rattus norvegicus; assay: Induction of behavioral syndrome(FT: forepaw treading) by the compound in reserpine pretreated rats at a dose of 4.; assay type: functional; summary of the method: as §4
Rattus norvegicus [15] = species on record: Rattus norvegicus; assay: Effective dose of the required to inhibit symptoms produced by 8-OH-DPAT; assay type: functional; summary of the method: as §3
Rattus norvegicus [16] = species on record: Rattus norvegicus; assay: Effect on 8-OH-DAPT- induced behavioral syndrome(FT: forepaw treading) by the compound in reserpine pretreated rats at a dose of 4.; assay type: functional; summary of the method: as §3
Rattus norvegicus [17] = species on record: Rattus norvegicus; assay: Effect on 8-OH-DAPT- induced behavioral syndrome(FT: forepaw treading) by the compound in reserpine pretreated rats at a dose of 2.; assay type: functional
Rattus norvegicus [18] = assay: Effect on 8-OH-DPAT-Induced LLR(lower lip retraction) in rats at a dose of 16 mg/kg; assay type: functional; summary of the method: as §5
Rattus norvegicus [19] = species on record: Rattus norvegicus; assay: Induction of behavioral syndrome(FT: forepaw treading) by the compound in reserpine pretreated rats at a dose of 8.; assay type: functional; summary of the method: as §4
Rattus norvegicus [20] = assay: Induction of LLR(lower lip retraction) by the compound in rats at a dose of 8 mg/kg; assay type: functional; summary of the method: as §2
[21] = biological target: T1, 5-hydroxytryptamine receptor 1A (Rattus norvegicus, UniProt P19327); assay: Ability to displace [3H]8-OH-DPAT from 5-hydroxytryptamine 1A receptor
T1 sequence (P19327 whole entry): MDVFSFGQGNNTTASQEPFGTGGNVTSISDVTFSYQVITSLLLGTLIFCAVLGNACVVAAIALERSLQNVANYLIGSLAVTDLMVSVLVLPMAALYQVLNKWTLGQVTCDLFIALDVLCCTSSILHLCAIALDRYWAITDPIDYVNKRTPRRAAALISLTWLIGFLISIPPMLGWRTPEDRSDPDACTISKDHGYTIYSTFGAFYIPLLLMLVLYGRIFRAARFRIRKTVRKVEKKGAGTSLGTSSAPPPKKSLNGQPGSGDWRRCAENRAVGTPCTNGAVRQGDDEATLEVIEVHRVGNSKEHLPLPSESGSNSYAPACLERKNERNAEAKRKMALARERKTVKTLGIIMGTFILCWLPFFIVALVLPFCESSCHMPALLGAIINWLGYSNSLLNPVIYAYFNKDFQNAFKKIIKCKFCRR
Summary of the method: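 Rat hippocampal membranes, [3H]8-OH-DPAT radioligand. Ki from at least three competition experiments, each with 10–14 drug concentrations run in triplicate. Ki calculated with the Cheng–Prusoff equation.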

Rattus norvegicus [22] = assay: Induction of LLR(lower lip retraction) by the compound in rats at a dose of 4 mg/kg; assay type: functional; summary of the method: as §2

COc1ccccc1N1CCN(C2CCC(N3C(=O)c4ccccc4C3=O)CC2)CC1 (configuration not stated) was tested, and the ED50 (Rattus norvegicus [1]) was 6.3, the LLR score (Rattus norvegicus [2]) was 1.2 and the FT mean score (Rattus norvegicus [3]) was 1. It also gave an FBP mean score (Rattus norvegicus [4]) of 0.1, an FBP mean score (Rattus norvegicus [5]) of 0.2 and an LLR score (Rattus norvegicus [6]) of 1.5. The ED50 (Rattus norvegicus [7]) was 2.3 mg/kg, the FT mean score (Rattus norvegicus [8]) was 0.1 and the FBP mean score (Rattus norvegicus [9]) was 8.8. For the same molecule, the FBP mean score (Rattus norvegicus [10]) was 0.2, the LLR score (Rattus norvegicus [11]) was 2 and the FBP mean score (Rattus norvegicus [12]) was 9.8. For the same molecule, the FBP mean score (Rattus norvegicus [13]) was 5.6, the FT mean score (Rattus norvegicus [14]) was 0.2 and the ED50 (Rattus norvegicus [15]) was 7.5 mg/kg. It also gave an FT mean score (Rattus norvegicus [16]) of 4.2, an FT mean score (Rattus norvegicus [17]) of 6.2 and an LLR score (Rattus norvegicus [18]) of 0.6. The FT mean score (Rattus norvegicus [19]) was 0.2, the LLR score (Rattus norvegicus [20]) was 1 and the Ki [21] was 8 nM. The LLR score (Rattus norvegicus [22]) was 1.3.
